Assay results from ChEMBL document CHEMBL1938356, “Structure-activity relationship of salicylic acid derivatives on inhibition of TNF-α dependent NFκB activity: Implication on anti-inflammatory effect of N-(5-chlorosalicyloyl)phenethylamine against experimental colitis” (Eur J Med Chem, 2012).
Active and inactive are the calls of the source. No cut-off for these calls is given here.

How the values were obtained:
HCT-116 [1] = assay: Inhibition of TNF-alpha-induced NF-kappaB activation in human HCT116 cells at 1 mM after 6 hrs by luciferase reporter gene assay; type: cell-based
Outline: (§1)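 HCT116 cells at 50-60% confluence were cotransfected (Fugene) with an NFκB-dependent firefly luciferase plasmid and CMV Renilla plasmid (4 ng). After 24 h, cells received TNF-α (1 ng/ml) plus compound for 6 h, then were lysed. Dual-luciferase read-out, firefly normalized to Renilla. IC50 came from varied concentrations.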

[2] = (§2) Inhibition of TNF-alpha-induced NF-kappaB activation in human HCT116 cells after 6 hrs by luciferase reporter gene assay; type: cell-based; conditions: HCT-116, 6 h; outline: as §1
RAW264.7 [3] = conditions: Mus musculus, 5 mM
RAW264.7 [4] = conditions: Mus musculus, 2 to 4 mM
RAW264.7 [5] = assay: Inhibition of NF-kappaB-mediated iNOS protein expression in LPS-stimulated mouse RAW264.7 cells at 0.1 mM by Western blot analysis; type: cell-based
Outline: (§3)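 RAW264.7 cells grown in DMEM with 10% FBS were pretreated 1 h with drug, then stimulated with LPS (1 ng/ml) for 6 h. iNOS was immunoblotted in whole-cell lysates (30-40 µg) with a polyclonal antibody, α-tubulin served as loading control, in duplicate.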

HCT-116 [6] = assay: as §2; type: cell-based; outline: as §1
Rattus norvegicus [7] = assay: Antiinflammatory activity against trinitrobenzenesulfonic acid-induced colitis in rat assessed as healing of damaged colon at 300 uM administered rectally QD for 6 days; type: functional, organism-based
Outline: (§4)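 TNBS colitis in rats: after a 24 h fast with free access to water and light ether anaesthesia, TNBS (15 mg/0.3 ml/rat in 50% aqueous ethanol) was instilled through a rectal cannula whose tip sat 8 cm proximal to the anus. From day 3, drug in PBS (500 µL; 100 or 300 µM, or sodium 5-aminosalicylate 30 mM) was given rectally once daily for 6 days, then rats were sacrificed.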

Rattus norvegicus [8] = assay: Antiinflammatory activity against trinitrobenzenesulfonic acid-induced colitis in rat assessed as healing of damaged colon administered rectally QD for 6 days; type: functional, organism-based; outline: as §4
Rattus norvegicus [9] = assay: Antiinflammatory activity against trinitrobenzenesulfonic acid-induced colitis in rat assessed as decrease in myeloperoxidase activity at 100 uM administered rectally QD for 6 days; type: functional; design: scale not given: the % may be the effect or the level left; outline: as §4
Rattus norvegicus [10] = assay: Antiinflammatory activity against trinitrobenzenesulfonic acid-induced colitis in rat assessed as decrease in myeloperoxidase activity at 300 uM administered rectally QD for 6 days; type: functional; design: scale not given: the % may be the effect or the level left; outline: as §4
Rattus norvegicus [11] = assay: Antiinflammatory activity against trinitrobenzenesulfonic acid-induced colitis in rat assessed as decrease in CINC-3 protein at 300 uM administered rectally QD for 6 days; type: functional, organism-based; outline: as §4
Rattus norvegicus [12] = assay: Antiinflammatory activity against trinitrobenzenesulfonic acid-induced colitis in rat assessed as decrease in CINC2 protein expression administered rectally QD for 6 days; type: functional, organism-based
Rattus norvegicus [13] = assay: Antiinflammatory activity against trinitrobenzenesulfonic acid-induced colitis in rat assessed as decrease in COX2 protein administered rectally QD for 6 days; type: functional, organism-based; outline: as §4
Rattus norvegicus [14] = assay: Antiinflammatory activity against trinitrobenzenesulfonic acid-induced colitis in rat assessed as decrease in COX2 protein at 300 uM administered rectally QD for 6 days; type: functional, organism-based; outline: as §4
RAW264.7 [15] = assay: Inhibition of NF-kappaB-mediated iNOS protein expression in LPS-stimulated mouse RAW264.7 cells at 0.5 to 2 mM by Western blot analysis; type: cell-based
Outline: (§5)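 RAW264.7 cells in DMEM with 10% FBS were pretreated with a range of drug concentrations and stimulated with LPS. iNOS was immunoblotted in whole-cell lysates (30-40 µg), α-tubulin served as loading control, in duplicate.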

RAW264.7 [16] = assay: Inhibition of NF-kappaB-mediated iNOS protein expression in LPS-stimulated mouse RAW264.7 cells at 0.25 mM by Western blot analysis; type: cell-based; outline: as §3
Rattus norvegicus [17] = assay: Antiinflammatory activity against trinitrobenzenesulfonic acid-induced colitis in rat assessed as decrease in COX2 protein at 30 mM administered rectally QD for 6 days; type: functional, organism-based; outline: as §4
Rattus norvegicus [18] = assay: Antiinflammatory activity against trinitrobenzenesulfonic acid-induced colitis in rat assessed as healing of damaged colon at 30 mM administered rectally QD for 6 days; type: functional, organism-based; outline: as §4
Rattus norvegicus [19] = assay: Antiinflammatory activity against trinitrobenzenesulfonic acid-induced colitis in rat assessed as decrease in myeloperoxidase activity at 30 mM administered rectally QD for 6 days; type: functional, organism-based; outline: as §4
Rattus norvegicus [20] = assay: Antiinflammatory activity against trinitrobenzenesulfonic acid-induced colitis in rat assessed as decrease in CINC2 protein expression at 30 mM administered rectally QD for 6 days; type: functional, organism-based
RAW264.7 [21] = assay: Inhibition of NF-kappaB-mediated iNOS protein expression in LPS-stimulated mouse RAW264.7 cells at 1 to 4 mM by Western blot analysis; type: cell-based; outline: as §5

For COC(=O)c1ccccc1O, the inhibition (HCT-116 [1]) was “Active”.

For O=C(c1cc(Cl)ccc1O)N1CCNCC1, the IC50 [2] was over 250 µM.

With O=C(c1cc(Cl)ccc1O)N1CCN(c2ccccc2)CC1 the IC50 [2] was over 250 µM.

With O=C(O)c1ccccc1O the inhibition (HCT-116 [1]) was “Active”, the inhibition (RAW264.7 [3]) was “Active” and the inhibition (RAW264.7 [4]) was “Active”.

For O=C(NCCc1ccccc1)c1cc(Cl)ccc1O, the inhibition (RAW264.7 [5]) was “Active”, the IC50 [2] was 15 µM and the inhibition (HCT-116 [6]) was “Dose-dependent effect”. The Activity (Rattus norvegicus [7]) was “Active”, the Activity (Rattus norvegicus [8]) was “Dose-dependent effect” and the Activity (Rattus norvegicus [9]) was 60%. For the same compound, the Activity (Rattus norvegicus [10]) was 35%, the Activity (Rattus norvegicus [11]) was “Active” and the Activity (Rattus norvegicus [12]) was “Dose-dependent effect”. The Activity (Rattus norvegicus [13]) was “Dose-dependent effect” and the Activity (Rattus norvegicus [14]) was “Active”.

CCCCCCNC(=O)c1cc(Cl)ccc1O gave an IC50 [2] of 95 µM.

With CNC(=O)c1cc(Cl)ccc1O the IC50 [2] was over 250 µM.

For O=C(O)c1cc([N+](=O)[O-])ccc1O, the inhibition (HCT-116 [1]) was “Active”.

In the case of NC(=O)c1cc(Cl)ccc1O, the inhibition (RAW264.7 [15]) is reported as “Active”.

With CC(=O)Oc1ccccc1C(=O)O the inhibition (HCT-116 [1]) was “Active”.

For O=C(NCCc1ccc(O)cc1)c1cc(Cl)ccc1O, the inhibition (RAW264.7 [16]) was “Active”, the IC50 [2] was 91 µM and the inhibition (HCT-116 [6]) was “Dose-dependent effect”.

With Nc1ccc(O)c(C(=O)O)c1 the inhibition (HCT-116 [1]) was “Active”, the Activity (Rattus norvegicus [17]) was “Active” and the Activity (Rattus norvegicus [18]) was “Active”. For the same compound, the Activity (Rattus norvegicus [19]) was “Active” and the Activity (Rattus norvegicus [20]) was “Active”.

For O=C(O)c1cc(-c2ccc(F)cc2F)ccc1O, the inhibition (HCT-116 [1]) was “Active”.

With CN1CCN(C(=O)c2cc(Cl)ccc2O)CC1 the IC50 [2] was over 250 µM.

For O=C(c1cc(Cl)ccc1O)N1CCOCC1, the IC50 [2] was over 250 µM.

O=C(NCc1ccccc1)c1cc(Cl)ccc1O gave an IC50 [2] of 105 µM.

With O=C(O)c1cc(Cl)ccc1O the inhibition (HCT-116 [1]) was “Active” and the inhibition (RAW264.7 [21]) was “Active”.

In the case of O=C(NCCCc1ccccc1)c1cc(Cl)ccc1O, the inhibition (RAW264.7 [5]) is reported as “Active”, the IC50 [2] is reported as 17 µM and the inhibition (HCT-116 [6]) is reported as “Dose-dependent effect”.

With NC(=O)c1ccccc1O the inhibition (HCT-116 [1]) was “Active” and the inhibition (RAW264.7 [21]) was “Active”.

Compound CN(C)C(=O)c1cc(Cl)ccc1O has an IC50 [2] of over 250 µM.

O=C(c1cc(Cl)ccc1O)N1CCCCC1 gave an IC50 [2] of over 250 µM.
